Experiments:
MCF7 = test: Cytotoxicity against human MCF7 cells assessed as cell growth inhibition after 72 hrs by CCK-8 assay; type: functional; conditions: MCF7, 72 h
Method in brief: (§1)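 HeLa, MCF7, H1975, U937 and MDA-MB-231 kept in RPMI or DMEM with 10% FBS and 1% pen/strep at 37 °C, 5% CO2. Seeded at 400-800 cells/well in 384-well format, exposed to a concentration series or solvent control for 72 h. CCK-8 added, absorbance read at 450 nm, IC50 fitted from dose-response curves.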

HeLa = test: Cytotoxicity against human HeLa cells assessed as cell growth inhibition after 72 hrs by CCK-8 assay; type: functional; method in brief: as §1
MDA-MB-231 [1] = test: Cytotoxicity against human MDA-MB-231 cells assessed as cell growth inhibition after 72 hrs by CCK-8 assay; type: functional; conditions: MDA-MB-231, 72 h; method in brief: as §1
U-937 = test: Cytotoxicity against human U937 cells assessed as cell growth inhibition after 72 hrs by CCK-8 assay; type: functional; conditions: U-937, 72 h; method in brief: as §1
NCI-H1975 = test: Cytotoxicity against human NCI-H1975 cells assessed as cell growth inhibition after 72 hrs by CCK-8 assay; type: functional; conditions: NCI-H1975, 72 h; method in brief: as §1
[2] = molecular target: T1, Nicotinamide phosphoribosyltransferase (Homo sapiens, UniProt P43490); test: Inhibition of recombinant NAMPT (unknown origin) using nicotinamide as substrate measured every 5 mins for 30 mins in presence of recombinant NMNAT1
[3] = Tmax in Sprague-Dawley rat at 25 mg/kg, po by LC-MS analysis; type: ADME, organism-based; conditions: in vivo
[4] = molecular target: T1, Nicotinamide phosphoribosyltransferase; test: Inhibition of NAMPT in human MCF7 cells assessed as decrease in NAD production after 24 hrs by NAD/NADH Glo assay; type: cell-based
Method in brief: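 MCF-7 cells serum-starved over 12 h, then treated with compound or vehicle for 24 h. Washed in ice-cold PBS, lysed in 1% DTAB in 0.2 N NaOH diluted 1:1 with PBS, frozen at -80 °C.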

[5] = AUC (0 to infinity) in Sprague-Dawley rat at 5 mg/kg, iv measured up to 24 hrs by LC-MS analysis; type: ADME, organism-based; design: dose 5 mg/kg, time infinity, route intravenous; conditions: in vivo
[6] = Cmax in Sprague-Dawley rat at 25 mg/kg, po measured up to 24 hrs by LC-MS analysis; type: ADME, organism-based; design: dose 25 mg/kg, route oral; conditions: in vivo
[7] = Plasma clearance in Sprague-Dawley rat at 25 mg/kg, po measured up to 24 hrs by LC-MS analysis; type: ADME, organism-based
[8] = Half life in Sprague-Dawley rat at 5 mg/kg, iv by LC-MS analysis; type: ADME, organism-based; conditions: in vivo
[9] = Toxicity in nude SCID mouse assessed as mortality at 15 mg/kg, iv qd administered 4 days per week for 4 weeks; type: organism-based; conditions: in vivo
Method in brief: (§2)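 Female SCID nude mice (6 weeks) bearing MDA-MB-231 orthotopic tumours (1 × 10^6 cells in lower left mammary fat pad). Randomised at tumour volume 100–300 mm3 into vehicle or treatment groups (n = 5). Dosing 15 mg/kg i.v., 4 days a week. Vehicle elsewhere given as 2% DMSO, 4% EtOH, 4% castor oil, 90% water. Body weight and mortality recorded during treatment.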

[10] = AUC (0 to infinity) in Sprague-Dawley rat at 25 mg/kg, po measured up to 24 hrs by LC-MS analysis; type: ADME, organism-based; design: dose 25 mg/kg, route oral, time infinity; conditions: in vivo
[11] = Cmax in Sprague-Dawley rat at 5 mg/kg, iv measured up to 24 hrs by LC-MS analysis; type: ADME, organism-based; design: dose 5 mg/kg, route intravenous; conditions: in vivo
MDA-MB-231 [12] = test: Antitumor activity against human MDA-MB-231 cells xenografted in nude SCID mouse assessed as tumor growth inhibition at 15 mg/kg, iv qd administered 4 days per week for 4 weeks; type: functional; conditions: MDA-MB-231, iv, read-out: TGI
Method in brief: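 Female SCID nude mice, 6 weeks old, given 1 × 10^6 MDA-MB-231 cells into the lower left mammary fat pad. At 100–300 mm3 tumours, randomised to groups of n = 5 and dosed i.v. at 15 mg/kg or vehicle 4 days a week. Volume = L × W²/2; TGI = [1 − (T − T0)/(C − C0)] × 100 from mean volumes; body weight followed.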

[13] = Oral bioavailability in Sprague-Dawley rat at 25 mg/kg measured up to 24 hrs by LC-MS analysis; type: ADME, organism-based; conditions: in vivo
[14] = Plasma clearance in Sprague-Dawley rat at 5 mg/kg, iv measured up to 24 hrs by LC-MS analysis; type: ADME, organism-based
[15] = Tmax in Sprague-Dawley rat at 5 mg/kg, iv by LC-MS analysis; type: ADME, organism-based; conditions: in vivo
[16] = Toxicity in nude SCID mouse assessed as body weight loss at 15 mg/kg, iv qd administered 4 days per week for 4 weeks; type: organism-based; conditions: in vivo; method in brief: as §2
[17] = Half life in Sprague-Dawley rat at 25 mg/kg, po by LC-MS analysis; type: ADME, organism-based; conditions: in vivo
[18] = Ratio of Cmax in Sprague-Dawley rat to IC50 for NAMPT in human MCF7 cells; type: ADME, cell-based

T1 sequence (P43490 whole entry): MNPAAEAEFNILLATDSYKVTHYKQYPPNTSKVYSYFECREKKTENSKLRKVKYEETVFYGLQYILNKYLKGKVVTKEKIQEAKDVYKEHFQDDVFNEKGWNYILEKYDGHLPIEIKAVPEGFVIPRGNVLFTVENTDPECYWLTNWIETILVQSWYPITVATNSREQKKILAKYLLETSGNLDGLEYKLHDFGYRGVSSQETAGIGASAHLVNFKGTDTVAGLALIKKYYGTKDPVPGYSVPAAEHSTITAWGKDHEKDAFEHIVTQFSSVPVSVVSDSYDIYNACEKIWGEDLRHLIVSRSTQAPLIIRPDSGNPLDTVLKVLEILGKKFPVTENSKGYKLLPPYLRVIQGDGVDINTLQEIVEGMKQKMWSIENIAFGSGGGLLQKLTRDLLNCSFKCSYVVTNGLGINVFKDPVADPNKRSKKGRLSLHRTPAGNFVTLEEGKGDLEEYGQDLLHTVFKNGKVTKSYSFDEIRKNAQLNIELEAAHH

IC50 [2] | SMILES | GI50 (MCF7) | GI50 (HeLa) | GI50 (MDA-MB-231 [1]) | GI50 (U-937) | GI50 (NCI-H1975) | also measured
873 nM | CCN(CCc1c[nH]c2ccccc12)Cc1ccc(CCCNC(=O)/C=C/c2cccnc2)cc1 | 41 nM | 200 nM | 76.4 nM | 48.3 nM | 314 nM | 
381 nM | CC(C)N(CCc1cccc(C(F)(F)F)c1)Cc1ccc(CCCCCNC(=O)/C=C/c2cccnc2)cc1 | 2.41 nM | 15.2 nM | 6.92 nM | 5.1 nM | 26.2 nM | 
 | CC(=O)O[C@H]1C(=O)[C@@]2(C)[C@H]([C@H](OC(=O)c3ccccc3)[C@]3(O)C[C@H](OC(=O)[C@H](O)[C@@H](NC(=O)c4ccccc4)c4ccccc4)C(C)=C1C3(C)C)[C@]1(OC(C)=O)CO[C@@H]1C[C@@H]2O [PACLITAXEL] | 4.38 nM | 2.34 nM | 8.67 nM | 2.12 nM | 5.77 nM | 
285 nM | CC(C)N(CCc1ccccc1)Cc1ccc(CCCCCNC(=O)/C=C/c2cccnc2)cc1 | 7.18 nM | 19.6 nM | 10.1 nM | 6.21 nM | 61.3 nM | 
120 nM | Cc1[nH]c2ccccc2c1CCN(Cc1ccc(CCCCCNC(=O)/C=C/c2cccnc2)cc1)C(C)C | 1.67 nM | 7.93 nM | 3.03 nM | 1.58 nM | 13.3 nM | 
149 nM | CC(C)N(CCc1ccc(F)cc1)Cc1ccc(CCCCCNC(=O)/C=C/c2cccnc2)cc1 | 7.37 nM | 20.9 nM | 13.6 nM | 7.67 nM | 34.1 nM | 
702 nM | CC(C)N(CCc1c[nH]c2ccccc12)Cc1ccc(CCCNC(=O)/C=C/c2cccnc2)cc1 | 22.4 nM | 90.7 nM | 30.5 nM | 24.2 nM | 79.7 nM | 
54.8 nM | COc1ccc(CCN(Cc2ccc(CCCCCNC(=O)/C=C/c3cccnc3)cc2)C(C)C)cc1 | 1.38 nM | 6.95 nM | 2.86 nM | 2.12 nM | 9.87 nM | 
780 nM | CN(CCc1c[nH]c2ccccc12)Cc1ccc(CCCNC(=O)/C=C/c2cccnc2)cc1 | 75.4 nM | 250 nM | 84.7 nM | 69.1 nM | 224 nM | 
1000 nM | O=C(/C=C/c1cccnc1)NCCCc1ccc(CN(CCc2c[nH]c3ccccc23)Cc2ccccc2)cc1 | 101 nM | 379 nM | 269 nM | 85.2 nM | 514 nM | 
181 nM | O=C(/C=C/c1cccnc1)NCCCc1ccc(CN(CCO)CCc2c[nH]c3ccccc23)cc1 | 18.1 nM | 69.4 nM | 31.4 nM | 18.3 nM | 107 nM | 
544 nM | CCCN(CCc1c[nH]c2ccccc12)Cc1ccc(CCCNC(=O)/C=C/c2cccnc2)cc1 | 23.8 nM | 55.7 nM | 36 nM | 28.1 nM | 109 nM | 
362 nM | CC(C)N(CCc1ccc(C(F)(F)F)cc1)Cc1ccc(CCCCCNC(=O)/C=C/c2cccnc2)cc1 | 1.6 nM | 8.98 nM | 2.4 nM | 1.57 nM | 9.54 nM | 
195 nM | CC(C)N(CCc1ccsc1)Cc1ccc(CCCCCNC(=O)/C=C/c2cccnc2)cc1 | 8.47 nM | 43.7 nM | 23.6 nM | 14.8 nM | 71.8 nM | 
82.5 nM | CC(C)N(Cc1ccccc1)Cc1ccc(CCCCCNC(=O)/C=C/c2cccnc2)cc1 | 6.37 nM | 40.1 nM | 12.6 nM | 11.1 nM | 49 nM | 
 | O=C(/C=C/c1cccnc1)NCCCCC1CCN(C(=O)c2ccccc2)CC1 [DAPORINAD] | 0.29 nM | 1.34 nM | 0.78 nM | 0.36 nM | 3.95 nM | 
1410 nM | O=C(/C=C/c1cccnc1)NCCCc1ccc(CNCCc2c[nH]c3ccccc23)cc1 | 86.9 nM | 405 nM | 358 nM | 187 nM | 963 nM | 
715 nM | CC(C)(C)OC(=O)N(CCc1c[nH]c2ccccc12)Cc1ccc(CCCNC(=O)/C=C/c2cccnc2)cc1 | 85.5 nM | 288 nM | 123 nM | 54.3 nM | 399 nM | 
213 nM | CC(C)N(CCc1c[nH]c2ccccc12)Cc1ccc(CNC(=O)/C=C/c2cccnc2)cc1 | 75.1 nM | 173 nM | 134 nM | 77.9 nM | 335 nM | 
66.9 nM | CC(C)N(CCc1c[nH]c2ccccc12)Cc1ccc(CCCCCNC(=O)/C=C/c2cccnc2)cc1 | 0.63 nM | 3.23 nM | 0.89 nM | 0.61 nM | 4.2 nM | 
99.6 nM | Cc1ccc(CCN(Cc2ccc(CCCCCNC(=O)/C=C/c3cccnc3)cc2)C(C)C)cc1 | 5.53 nM | 26.6 nM | 7.19 nM | 8.73 nM | 39.2 nM | 
52.7 nM | CC(C)N(CCc1c[nH]c2ccccc12)Cc1ccc(CCCCCCCNC(=O)/C=C/c2cccnc2)cc1 | 0.74 nM | 2.64 nM | 0.84 nM | 0.75 nM | 4.2 nM | 

SMILES | IC50 [2] | GI50 (MCF7) | GI50 (HeLa) | GI50 (MDA-MB-231 [1]) | GI50 (U-937) | GI50 (NCI-H1975) | also measured
CC(C)N(CCc1c[nH]c2ccccc12)Cc1ccc(NCCCCCNC(=O)/C=C/c2cccnc2)cc1 | 25.3 nM | 0.13 nM | 0.5 nM | 0.15 nM | 0.25 nM | 1.61 nM | Tmax [3]: 2 h; IC50 [4]: 0.155 nM; AUC(0-inf) [5]: 1710 ng·h/mL; Cmax [6]: 108 ng/mL; CL/F [7]: 1140 mL/min/kg; half-life [8]: 1.55 h; Activity [9]: Non-Toxic; AUC(0-inf) [10]: 374 ng·h/mL; Cmax [11]: 3790 ng/mL; inhibition in vivo at 15 mg/kg (MDA-MB-231 [12]): 73.8%; bioavailability [13]: 4.4%; clearance [14]: 49 mL/min/kg; Tmax [15]: 1.98 min; Activity [16]: Non-Toxic; half-life [17]: 2.37 h; Ratio [18]: 500
